The array DNA melting data of Ke et al. (doi:10.1101/2024.01.08.574731)

Experiments:
[1] = folding enthalpy; higher = less favourable; fluorescence melt of hairpins on a sequencing array, two-state fit; conditions: sodium 0.088 M
Procedure, shortened: (§1)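 Hairpins were imaged by Cy3 fluorescence on a sequenced MiSeq flow cell with annealed Cy3 and quencher oligos, in 50 mM Na-HEPES pH 8.0, 25 mM NaCl, in 2.5 °C steps up to 60 °C. Bootstrapped two-state fits of normalised signals gave melting temperature and folding enthalpy. Four replicates were combined by inverse variance, and fitted temperatures were raised by 9.35 °C to match UV melts.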

[2] = melting temperature; fluorescence melt of hairpins on a sequencing array, two-state fit, raised by 9.35 °C to match UV melts; conditions: sodium 0.088 M
Procedure, shortened: as §1

Sequence	folding enthalpy [1] [kcal/mol]	Tm [2] [°C]
GGAGAGGGAAACCTTTCC (((.(((....))).)))	-27.3	38.2
GGAGAGTCGAAAGACTCC (((..(((....))))))	-10.9	46.6
GGAGATGCGAAAGCATCC (((..(((....))))))	-8.76	46.6
GGAGATGGAAACACCTCC ((((.((....)).))))	-29.7	39.7
GGAGATGGAAACATCCCC ((.((((....)))).))	-26.6	41.3
GGAGATGGAAACATTTCC (((.(((....))).)))	-32.9	39.2
GGAGATGGAAACGTTTCC (((.(.(....).).)))	-16.5	32.9
GGAGCACCGAAAGGTTCC (((..(((....))))))	-11.3	30.2
GGAGCAGCGAAAGCTTCC (((..(((....))))))	-13.8	30.8
GGAGCCCGAAAGGGTCC (((.(((....))))))	-18.9	59.9
GGAGCCCGAAAGGGTTCC (((.(((....))).)))	-25.7	68.4
GGAGCCGAAAGGCCCTCC ((((((....)))..)))	-12.8	64.6
GGAGCCGAAAGGCCGTCC ((((((....)))..)))	-9.47	36.3
GGAGCCGAAAGGCCTCC ((((((....))).)))	-24.4	54.5
GGAGCCGGAAACGACCCC ((.(.((....)).).))	-15.5	29.4
GGAGCGACGAAAGTCTCC (((..(((....))))))	-13.9	36.6
GGAGCGCGAAAGCGTTCC (((.(((....))).)))	-35	67.6
GGAGGACGAAAGTCATCC (((.(((....))).)))	-33.3	61.4
GGAGGAGGAAACTCCCCC ((.((((....)))).))	-17.6	41.8
GGAGGCACGAAAGTGTCC (((..(((....))))))	-12.6	41
GGAGGCGAAAGCCAGTCC ((((((....)))..)))	-10.6	34.1
GGAGGCGAAAGCCCTTCC ((((((....)))..)))	-15.2	53.1
GGAGGCGAAAGCCGGTCC ((((((....)))..)))	-9.6	43.3

Sequence	folding enthalpy [1] [kcal/mol]	Tm [2] [°C]
GGAGGCGGAAACACCCCC ((.((.(....).)).))	-12.8	26.6
GGAGGGAAACCTCC (((((....)))))	-26.3	54.7
GGAGGGCGAAAGCCTTCC (((.(((....))).)))	-24.9	61.9
GGAGGTCGAAAGACATCC (((.(((....))).)))	-38.7	57.5
GGAGGTCGAAAGACTTCC (((.(((....))).)))	-37.5	53.5
GGAGTACGAAAGTATCC (((.(((....))))))	-22.7	38.5
GGAGTACGAAAGTATTCC (((.(((....))).)))	-33.1	49.2
GGAGTAGAAATACTCC ((((((....))))))	-32.6	52
GGAGTAGGAAACTACTCC (((((((....)))))))	-46.4	59
GGAGTCCGAAAGGATCC (((.(((....))))))	-21.6	47.8
GGAGTCCGAAAGGATTCC (((.(((....))).)))	-47.8	55.7
GGAGTCGAAAGACATCC ((((((....))).)))	-18.2	42.8
GGAGTCGAAAGACGATCC ((((((....)))..)))	-12.3	46
GGAGTCGAAAGACGGTCC ((((((....)))..)))	-14.1	39.2
GGAGTCGGAAACGACCCC ((.((((....)))).))	-15.2	54.4
GGAGTGCGAAAGCAATCC (((.(((....))).)))	-35.7	60.1
GGAGTGTCGAAAGACTCC (((..(((....))))))	-17.2	39.2
GGAGTTCGAAAGAATCC (((.(((....))))))	-17.5	33.5
GGAGTTGGAAACAGCTCC ((((.((....)).))))	-43.9	50.2
GGATAACCGAAAGGTTCC (((..(((....))))))	-14.1	32.4
GGATAACGAAAGTTTCC (((.(((....))))))	-20.4	40.1
GGATAAGGAAACCTATCC (((((.(....).)))))	-30.3	33.5
GGATAAGGAAACTTGTCC (((.(((....))).)))	-29.6	39.2

Sequence	folding enthalpy [1] [kcal/mol]	Tm [2] [°C]
GGATACCGAAAGGTGTCC (((.(((....))).)))	-44	58.8
GGATACGAAAGTAACTCC ((((((....)))..)))	-16	30.6
GGATACGAAAGTACCTCC ((((((....)))..)))	-20	40.1
GGATACGAAAGTATCTCC ((((((....)))..)))	-13.3	46.2
GGATACGGAAACGTGTCC (((.(((....))).)))	-46.1	52.7
GGATCAGGAAACTGGTCC (((.(((....))).)))	-39.2	51.3
GGATCCCCGAAAGGGTCC (((..(((....))))))	-19.8	45.3
GGATCCCGAAAGGGTTCC (((.(((....))).)))	-29.8	54.3
GGATCCGAAAGGAATTCC ((((((....)))..)))	-14.1	32.2
GGATCCGAAAGGATCTCC ((((((....)))..)))	-9.17	53.6
GGATCGGGAAACCGATTC (.(((((....))))).)	-26.6	50.6
GGATCTGGAAACAGGTTC (.(.(((....))).).)	-14.1	30.5
GGATCTGGAAACGGATTC (.(((.(....).))).)	-28.5	31.5
GGATGACCGAAAGGTTCC (((..(((....))))))	-10.9	34.2
GGATGACGAAAGTCGTCC (((.(((....))).)))	-38.4	64.5
GGATGAGGAAACTCATCC (((((((....)))))))	-43.5	63.1
GGATGAGGAAACTTGTCC (((..((....))..)))	-24.4	31.1
GGATGCACGAAAGTGTCC (((..(((....))))))	-14	30.8
GGATGCCGAAAGGCCTCC (((.(((....))).)))	-24.9	50.5
GGATGCCGAAAGGCTCC (((.(((....))))))	-17.8	55
GGATGCGAAAGCAACTCC ((((((....)))..)))	-11.9	41.8
GGATGCGAAAGCACATCC ((((((....)))..)))	-19.2	42.2
GGATGCGAAAGCACGTCC ((((((....)))..)))	-12	33.1

Sequence	folding enthalpy [1] [kcal/mol]	Tm [2] [°C]
GGATGCGAAAGCACTCC ((((((....))).)))	-29	49.6
GGATGCGAAAGCATCTCC ((((((....)))..)))	-9.29	52.6
GGATGCGAAAGCATTCC ((((((....))).)))	-16.9	55.9
GGATGCGGAAACGCGTTC (.(.(((....))).).)	-17.4	41.5
GGATGGAAACATCC (((((....)))))	-29.8	51.8
GGATGGCGAAAGCCTCC (((.(((....))))))	-18.6	55.6
GGATGGGGAAACCCGTTC (.(.(((....))).).)	-16.5	36.1
GGATGTGAAAACATCC ((((((....))))))	-38.3	58.5
GGATGTGCGAAAGCATCC (((..(((....))))))	-17.6	45.8
GGATGTGGAAACATATCC ((((.((....)).))))	-28.7	44.9
GGATTAGGAAACTAATTC (.(((((....))))).)	-25.2	33.9
GGATTCCGAAAGGATTCC (((.(((....))).)))	-35.8	49.7
GGATTCGGAAACAAATCC (((((.(....).)))))	-22.9	35.8
GGATTCGGAAACGAATTC (.(((((....))))).)	-33.2	47.7
GGATTCTCGAAAGAGTCC (((..(((....))))))	-22.7	33.5
GGATTGCGAAAGCACTCC (((.(((....))).)))	-34.9	49.4
GGATTGGGAAACCAACCC ((.((((....)))).))	-31.5	41.2
GGATTGGGAAACCGATCC ((((.((....)).))))	-40.7	51
GGATTGGGAAACCGATTC (.((.((....)).)).)	-19.9	31.6
GGATTTGAAAAAATCC ((((((....))))))	-34.7	49.6
GGATTTGGAAACAAACCC ((.((((....)))).))	-30.1	35.6
GGATTTGGAAACAAGTCC (((.(((....))).)))	-31.5	42.7
